Assay results gathered from unrelated publications.
Compare with care: the assays were run in different laboratories.
Target: Serine/threonine-protein kinase Sgk3 (SGK3, Homo sapiens, UniProt Q96BR1)
One construct used (Q96BR1 1-496): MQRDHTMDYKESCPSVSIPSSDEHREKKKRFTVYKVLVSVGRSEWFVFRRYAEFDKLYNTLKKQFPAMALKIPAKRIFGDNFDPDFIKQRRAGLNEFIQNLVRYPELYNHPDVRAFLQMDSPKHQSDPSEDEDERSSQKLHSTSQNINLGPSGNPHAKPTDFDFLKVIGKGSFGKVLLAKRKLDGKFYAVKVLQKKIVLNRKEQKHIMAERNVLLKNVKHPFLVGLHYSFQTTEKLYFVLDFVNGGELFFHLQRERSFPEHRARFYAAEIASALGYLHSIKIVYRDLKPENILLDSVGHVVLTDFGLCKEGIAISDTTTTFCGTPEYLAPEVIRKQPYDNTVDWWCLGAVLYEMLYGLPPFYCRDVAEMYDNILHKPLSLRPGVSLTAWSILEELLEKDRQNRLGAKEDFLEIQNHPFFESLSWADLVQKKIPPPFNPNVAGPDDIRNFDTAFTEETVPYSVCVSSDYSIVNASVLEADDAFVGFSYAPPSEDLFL

SMILES	assay	setting	endpoint	value
C[C@@H]1CCN(C(=O)CC#N)C[C@@H]1N(C)c1ncnc2[nH]ccc12	cell-free assay, inhibitor	0.5 µM	remaining signal	98.1%
Cn1nc(C(=O)NCc2ccc(C(=O)O)cc2)cc1-c1ccc2[nH]ccc2c1	cell-free assay, competition with immobilised ligand	0.1 µM	remaining binding	96%
CCCCNc1ncc2c(-c3ccc(F)cc3)nn(C[C@H]3CC[C@H](N)CC3)c2n1	target engagement in cells, inhibitor, chemoproteomics	20 mM	inhibition	-2.1%
Cc1ccc(Nc2nccc(N(C)c3ccc4c(C)n(C)nc4c3)n2)cc1S(N)(=O)=O	enzyme activity, inhibitor	10 µM	inhibition	13%
N#CCCc1ccc2c(c1)-c1[nH]c3ccc([N+](=O)[O-])cc3c1CC(=O)N2	cell-free assay	0.5 µM	remaining signal	99.2%
CNC(=O)c1cc(Oc2ccc(NC(=O)Nc3ccc(Cl)c(C(F)(F)F)c3)cc2)ccn1	enzyme activity, inhibitor	0.3 µM	inhibition	14%
CCN(CC)CCNC(=O)c1c(C)[nH]c(/C=C2\C(=O)Nc3ccc(F)cc32)c1C	cell-free assay	0.5 µM	remaining signal	101%
COc1cc2ncnc(Nc3ccc(Oc4ccccc4)cc3C)c2cc1OC	enzyme activity, inhibitor	1 µM	inhibition	0%
Cc1cc(NC(=O)c2cccc3cc(-c4cccc5[nH]nc(N)c45)ccc23)ccc1F	enzyme activity, inhibitor	0.1 µM	activity vs control	106%
Cc1sc(C(=O)NC2COC2)cc1-n1cc(NC(=O)Nc2c(F)cccc2Cl)cn1	enzyme activity, inhibitor	10 µM	remaining activity	90.1%
CN1CC(Oc2cnc(C#N)cc2-c2ccn3nc(NC(=O)C4CC4)cc3c2)C1	enzyme activity, inhibitor	1 µM	inhibition	-3%
CCc1ccccc1C(=O)Nc1n[nH]c2c(C)c(F)c(C3C(C#N)=C(C)N(C)C(C)=C3C#N)cc12	cell-free assay, competition with immobilised ligand	1 µM	remaining binding	91%
CC/C(=N\NC(=O)NCc1cccc(O)c1)c1ccc(O)c(C)c1O	enzyme activity, inhibitor	0.1 µM	inhibition	83.9%
CC(C)(C)c1nc2c(s1)c1nc(N)ncc1c1ccc(NS(=O)(=O)c3c(F)cccc3F)c(F)c12	enzyme activity, inhibitor, radiometric	1 µM	remaining activity	89%
O=C(Nc1cccnn1)N1CC(C/C=C/c2cncc(Oc3ccc(C(F)(F)F)cn3)n2)C1	cell-free assay, competition with immobilised ligand	1 µM	remaining binding	87%
O=C1Nc2ccc(Cl)cc2C1=Cc1cc(Cl)c(O)c(Cl)c1	cell-free assay	0.5 µM	remaining signal	98.6%
Cc1nc(C2CCN(C(=O)c3ccc(OC(F)(F)F)cc3N)CC2)c2ncc(N3CCN(C)CC3)cc2n1	cell-free assay, competition with immobilised ligand	1 µM	remaining binding	93%
CCCS(=O)(=O)Nc1ccc(F)c(C(=O)c2c[nH]c3ncc(-c4ccc(Cl)cc4)cc23)c1F	enzyme activity, inhibitor	1 µM	inhibition	< 10%
Cc1c(NC(=O)c2cc(C(N)=O)nc3cc(F)ccc23)c(C(F)(F)F)nn1Cc1ccc(C#N)cc1	cell-free assay, competition with immobilised ligand	1 µM	remaining binding	83%
c1ccc(CNc2nc(N3CCOc4ccccc43)nc3c2CCCC3)cc1	target engagement in cells, inhibitor, chemoproteomics	20 mM	inhibition	-9%
CO[C@@H](C)c1c(Nc2ccc([C@H](N(C)C(=O)C3CCS(=O)(=O)CC3)C(F)(F)F)cc2)cnc2cc(Cl)nn12	cell-free assay, competition with immobilised ligand	1 µM	remaining binding	100%
CCCOc1ccc(OC)c(F)c1C(=O)c1ccc(C(=O)N[C@@H]2CNC[C@H]2NC(=O)c2ccc3[nH]ncc3c2)cc1	enzyme activity, inhibitor	10 µM	remaining activity	23%
CCS(=O)(=O)c1cc2cc(C[C@@](O)(CC(C)(C)c3ccc(F)cc3C(N)=O)C(F)(F)F)[nH]c2cn1	cell-free assay, competition with immobilised ligand	1 µM	remaining binding	79%
Cc1ccc(NC(=O)c2ccc(C)c(C(F)(F)F)c2)cc1C#Cc1nn(C2CCC(O)CC2)c2ncnc(N)c12 (stereo not drawn)	cell-free assay	10 µM	remaining signal	98%
